Counter-ions that a name gives are not always drawn.
Legend:
[1] = circulating steroid in humans; ref White and Porterfield, 2013; cited from earlier work
[2] = target: T1, human estrogen sulfotransferase (SULT1E1) (Homo sapiens, UniProt P49888); experiment: Inhibition of SULT1E1-catalyzed sulfation of [3H]estradiol; format: biochemical; details: 7.0 nM estradiol
T1 sequence (P49888 1-294): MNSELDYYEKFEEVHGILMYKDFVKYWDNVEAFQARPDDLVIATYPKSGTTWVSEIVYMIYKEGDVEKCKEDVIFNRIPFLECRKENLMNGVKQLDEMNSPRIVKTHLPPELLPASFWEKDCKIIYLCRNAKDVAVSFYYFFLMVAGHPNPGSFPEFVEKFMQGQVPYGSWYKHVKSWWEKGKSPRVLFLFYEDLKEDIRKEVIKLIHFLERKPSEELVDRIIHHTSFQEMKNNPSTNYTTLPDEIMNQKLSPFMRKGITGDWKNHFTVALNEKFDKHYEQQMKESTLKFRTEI
Procedure, shortened: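 Purified recombinant human enzyme expressed in E. coli BL21(DE3). Test compound added in ethanol at 0.01–10,000 nM. Equilibrated 3 min at 37 °C, started with 3.0 ng enzyme, run 4 min. Stopped with Tris-HCl pH 8.7 plus chloroform. Aqueous [3H]estradiol-3-sulfate counted by scintillation. Triplicates. IC50 fitted from % of control rate.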

[3] = metabolite in human plasma; ref Quinete et al., 2017; cited from earlier work

C[C@]12CC[C@H](O)CC1=CC[C@@H]1[C@@H]2CC[C@]2(C)C(=O)CC[C@@H]12 [DHEA, dehydroepiandrosterone]
half-life [1]: 0.25 to 0.5 h

Oc1ccc(-c2ccc(Cl)cc2)cc1 [4’-OH-PCB 3, 4-chloro-4’-hydroxybiphenyl]
fold higher IC50 value for SULT1E1 than 4-OH-PCB 11 and 4’-OH PCB 25 [2]: ~200 fold

O=S(=O)(O)Oc1ccc(-c2ccc(Cl)cc2Cl)cc1Cl [4’-PCB 25 Sulfate, 2,3’,4-trichloro-4’-biphenylsulfate]
IC50 value for SULT1E1, fold greater than the estradiol concentration [2]: over 50 fold

C[C@]12CC[C@H](OS(=O)(=O)O)CC1=CC[C@@H]1[C@@H]2CC[C@]2(C)C(=O)CC[C@@H]12 [DHEA-sulfate, dehydroepiandrosterone sulfate]
half-life [1]: 7 to 10 h

Oc1ccc(-c2ccc(Cl)cc2Cl)cc1Cl [4’-OH-PCB 25, 2,3’,4-trichloro-4’-hydroxybiphenyl]
estimated half-life in human plasma [3]: 6.5 years

Source: publication PMC6078096 (Environmental toxicology and pharmacology, 2018)
